Assay results as given in ChEMBL document CHEMBL1124631, “3-(aminoalkyl)-1,2,3,4-tetrahydro-5H-[1]benzopyrano[3,4-c] pyridin-5-ones as potential anticholinergic bronchodilators” (1989).

What was measured:
[1] = system: Cavia porcellus; assay: Methacholine challenge test was performed on guinea pigs by administration of compound at 25 mg/kg perorally; type: functional; conditions: route oral
Procedure, shortened: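 Hartley guinea pigs, six per treatment, dosed orally at 25 mg/kg 15 min before challenge. Exposed for 10 min to 0.1% methacholine chloride aerosol from two nebulizers in a closed chamber, air pressure 10 lb/in.². Time from aerosol onset to collapse recorded and averaged ± S.E.M. Non-collapsing animals removed at 10 min and scored 10.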

[2] = species: Canis familiaris; assay: Pulmonary selectivity measured as the ratio of salivation and bronchospasm; type: functional, Canis lupus familiaris, Bronchiole
Procedure, shortened: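 Pilocarpine-infused dog model measuring pulmonary resistance and salivary output under cumulative iv doses (1–10,000 μg/kg). ID50 for each response by log dose–response linear regression. Selectivity = ID50 for salivation inhibition divided by ID50 for bronchospasm inhibition. Most compounds tested in one dog.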

[3] = species: Canis familiaris; assay: Compound dose for inhibiting dog cholinergic bronchoconstriction by 50% of control value.; type: functional; conditions: Canis lupus familiaris, Lung; read-out: ID50 (the source's name)
Procedure, shortened: (§1)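 Dogs with femoral vein cannulated; respiratory rate, heart rate and arterial pressure monitored. Bunolol 0.5 mg/kg iv given 30 min before pilocarpine nitrate infusion (0.2 mg/kg/h) to induce bronchospasm and salivation. Saliva collected from catheterized Wharton's duct every 5 min. Cumulative iv doses 1–10,000 μg/kg given every 5 min. ID50 by linear regression of log cumulative dose vs % inhibition. Mostly one dog per compound.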

[4] = species: Canis familiaris; assay: Inhibition of dog salivation by 50% of control value.; type: functional; conditions: Canis lupus familiaris; read-out: ID50 (the source's name); procedure, shortened: as §1

| SMILES | Collapse time [1] | Ratio [2] | ED50 [3] | ED50 [4] |
| --- | --- | --- | --- | --- |
| COc1cc2oc(=O)c3c(c2cc1OC)CCN(CCN1CC2CCC1CC2)C3 | 7.6 min | 1 | 0.137 mg/kg | 0.14 mg/kg |
| COc1ccc2c3c(c(=O)oc2c1)CN(CCN1CC2CCC1CC2)CC3 | 10 min | 1.6 | 0.063 mg/kg | 0.102 mg/kg |
| Cc1cc2oc(=O)c3c(c2cc1C)CCN(CC(C)N1CCCCC1)C3 (configuration not stated) | 7.7 min | 3.9 | 0.3 mg/kg | 1.16 mg/kg |
| CCOc1cc2oc(=O)c3c(c2cc1OCC)CCN(CC(C)N1CCCCC1)C3 (configuration not stated) | 10 min | 1.5 | 0.126 mg/kg | 0.194 mg/kg |
| COc1cc2oc(=O)c3c(c2cc1OC)CCN(CCN1CC2CCCC(C2)C1)C3 | 6.6 min | – | 0.119 mg/kg | – |
| CCN(C)C(C)CN1CCc2c(c(=O)oc3cc(OC)c(OC)cc23)C1 (configuration not stated) | 6 min | 0.82 | 0.135 mg/kg | 0.111 mg/kg |
| CCCN(CC)C(C)CN1CCc2c(c(=O)oc3cc(OC)ccc23)C1 (configuration not stated) | 10 min | 0.47 | 0.058 mg/kg | 0.027 mg/kg |
| COc1ccc2c3c(c(=O)oc2c1)CN(CCN1CC2CCCC(C2)C1)CC3 | 7.3 min | 0.15 | 1.03 mg/kg | 0.154 mg/kg |
| COc1ccc2c3c(c(=O)oc2c1)CN(CCN1CC2CCC(CC2)C1)CC3 | 6 min | 3 | 0.035 mg/kg | 0.104 mg/kg |
| COc1cc2oc(=O)c3c(c2cc1OC)CCN(CC(C)N1CCOCC1)C3 (configuration not stated) | 10 min | – | – | – |
| CCCN(C)C(C)CN1CCc2c(c(=O)oc3cc(OC)ccc23)C1 (configuration not stated) | 10 min | 1.2 | 0.073 mg/kg | 0.084 mg/kg |
| COc1cc2oc(=O)c3c(c2cc1OC)CCN(CCN1CCCCCC1)C3 | 4 min | – | – | – |
| COc1cc2oc(=O)c3c(c2cc1OC)CCN(CCN1CCCCC1)C3 | 4.9 min | – | – | – |
| Cc1cc2oc(=O)c3c(c2cc1C)CCN(CCN1CC2CCC(CC2)C1)C3 | 5.1 min | 0.6 | 0.372 mg/kg | 0.223 mg/kg |
| O=c1oc2ccccc2c2c1CN(CCN1CC3CCC(CC3)C1)CC2 | 5.2 min | 0.08 | 0.849 mg/kg | 0.068 mg/kg |
| COc1ccc2c3c(c(=O)oc2c1)CN(CCN1CCOCC1)CC3 | 6.1 min | 0.63 | 1.14 mg/kg | 0.714 mg/kg |
| CCOc1cc2oc(=O)c3c(c2cc1OCC)CCN(CCN1CC2CCC(CC2)C1)C3 | 6.3 min | 0.79 | 0.267 mg/kg | 0.21 mg/kg |
| COc1ccc2c3c(c(=O)oc2c1)CN(CCN(C)C)CC3 | 1.9 min | – | – | – |
| Cc1ccc2c3c(c(=O)oc2c1)CN(CC(C)N(C)C)CC3 (configuration not stated) | 10 min | 3.7 | – | – |
| CCNC(C)CN1CCc2c(c(=O)oc3cc(OC)c(OC)cc23)C1 (configuration not stated) | 1.7 min | – | – | – |
| CCCN(CC)C(C)CN1CCc2c(c(=O)oc3cc(OC)c(OC)cc23)C1 (configuration not stated) | 3.7 min | – | – | – |
| Cc1ccc2c3c(c(=O)oc2c1)CN(CC(C)N1CCCC1)CC3 (configuration not stated) | 8.7 min | 2.3 | 0.1 mg/kg | 0.226 mg/kg |
| COc1ccc2c3c(c(=O)oc2c1)CN(CCN1CCCC1)CC3 | 9.1 min | 3 | 0.246 mg/kg | 0.735 mg/kg |
| CCN(C)C(C)CN1CCc2c(c(=O)oc3cc(C)ccc23)C1 (configuration not stated) | 8.8 min | 2.2 | – | – |
| CCN(C)C(C)CN1CCc2c(c(=O)oc3cc(OC)ccc23)C1 (configuration not stated) | 9.1 min | 1.5 | 0.015 mg/kg | 0.023 mg/kg |
| COc1cc2oc(=O)c3c(c2cc1OC)CCN(CC(C)N1CCCC1)C3 (configuration not stated) | 10 min | 1.4 | 0.017 mg/kg | 0.023 mg/kg |
| COc1cc2oc(=O)c3c(c2cc1OC)CCN(CCN1CC2CCC(CC2)C1)C3 | 5 min | 4.7 | 0.113 mg/kg | 0.53 mg/kg |
| COc1cc2oc(=O)c3c(c2cc1OC)CCN(CC(C)N1CCCCCC1)C3 (configuration not stated) | 1.7 min | – | – | – |
| CCNC(C)CN1CCc2c(c(=O)oc3ccccc23)C1 (configuration not stated) | 10 min | 5.9 | – | – |
